Results on 2 compounds are retold here after article PMC4553143 (Circulation research, 2015).

The subject of experiment [1] is granzyme B activity. Type of experiment: in vivo, mouse. In a few lines: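 Male CMy-Tg and C57BL/6 WT mice (10–12 weeks) received OT-1 CD8+ T cells i.p. in PBS (2.0, 3.5 or 5.0 × 10^6). Dexamethasone 0.75 mg/kg or PBS i.p. daily, days 1–4. Day 4: probe i.v. (50 μL, 1 μmol/L in PBS) or ProSense 680 (2 nmol/150 μL). After 24 h: FMT-CT under anaesthesia; ex vivo FRI, 680 nm channel.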

Experiment [2] has as its system CMy-Tg mice. In words: Survival study in CD8+ T cell-mediated myocarditis. In kind it is in vivo, mouse. The settings on record: 0.75 mg/kg i.p. for 4 days; 2.0 × 10^6 OT-1 cells; n = 8. In a few lines: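 Male CMy-Tg and WT C57BL/6 mice (10–12 weeks) received 2.0, 3.5 or 5.0 × 10^6 OT-1 CD8+ T cells i.p. in PBS. Dexamethasone 0.75 mg/kg/day, freshly dissolved in sterile PBS, given i.p. in 100 μL on days 1–4 after cell transfer; controls received PBS. Survival followed for 28 days; Kaplan–Meier analysis, n = 8 per group.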

Experiment [3] concerns CMy-Tg mice. In words: Heart and serum markers and histology in CD8+ T cell-mediated myocarditis. Type of experiment: in vivo, mouse. The note with it: CMy-Tg mice 5 days post transfer of 3.5 × 10^6 OT-1 CD8+ T cells. Summed up: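 CMy-Tg (n = 12) and WT (n = 4) mice received 3.5 × 10^6 OT-1 CD8+ T cells. PBS vehicle or dexamethasone (0.75 mg/kg) i.p. on days 1–4. Hearts and serum collected at day 5. Heart granzyme B and cleaved caspase-3 measured by Western blot, normalized to GAPDH. Serum granzyme B, interferon-γ and cardiac troponin-I assayed. P values versus vehicle of each strain.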

Experiment [4] concerns OT-1 CD8+ T cells / CMy-Tg cardiomyocytes. The experiment can be described thus: Granzyme B expression in OT-1 CD8+ T cells and co-cultures in vitro. Type of experiment: cell-based, mouse.
The subject of another experiment is chymotrypsin. The experiment can be described thus: Enzymatic assay of nanoprobe activation. Type of experiment: biochemical. The note with it: chymotrypsin 0.01 mg/mL, 82-fold excess activity; n = 3.
Experiment [5] deals with T1, granzyme B in lysates of CD8+ T cells (Mus musculus, UniProt P04187).
T1 sequence (P04187 21-247): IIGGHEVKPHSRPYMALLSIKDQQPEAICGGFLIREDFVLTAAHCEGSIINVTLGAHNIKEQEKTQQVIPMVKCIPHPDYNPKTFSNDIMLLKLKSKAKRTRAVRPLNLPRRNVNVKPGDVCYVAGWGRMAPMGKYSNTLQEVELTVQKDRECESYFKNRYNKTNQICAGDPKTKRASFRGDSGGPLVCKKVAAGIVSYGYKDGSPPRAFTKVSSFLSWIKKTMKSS
The experiment can be described thus: Probe activation by lysates of CD8+ T cells. In kind it is biochemical.

For experiment [6], the system named is granzyme B activity. The experiment can be described thus: Ex vivo FRI in cardiac myosin-induced experimental autoimmune myocarditis. The settings on record: 24 hours post probe injection, 21 days after immunization. Details: species or system mouse. In a few lines:
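Balb/cByJ mice were immunized with a murine α-myosin H chain-derived peptide (n = 16); controls received PBS instead (n = 4). Granzyme B-sensitive probe given i.v. on day 20. One day later, excised hearts and sections were imaged by microscopic ex vivo FRI in the 680 nm channel. Exposure: 1 min for tissue, 30 min for heart sections.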

In the case of `C[C@@H]1C[C@H]2[C@@H]3CCC4=CC(=O)C=C[C@]4(C)[C@@]3(F)[C@@H](O)C[C@]2(C)[C@@]1(O)C(=O)CO` [dexamethasone], the “granzyme B activity, fluorescence intensities in hearts” value in the experiment on granzyme B activity [1] (dexamethasone administration in vivo, vehicle 504±263, P=0.002) was determined as 194±77 fluorescence intensities. For the same compound, the “survival of CMy-Tg mice” value with CMy-Tg mice [2] is on record as “survived for 28 days”. Moreover, the “serum concentrations of granzyme B, interferon-γ, and cardiac troponin-I” value with CMy-Tg mice [3] is on record as “limited these increases”. Further, in the experiment with CMy-Tg mice [3] (Western blot), the “protein levels of granzyme B and active caspase-3 in hearts” value is on record as “reduced these concentrations”. For the same compound, in experiment [4] (48 hours of anti-CD3 stimulation), the “granzyme B protein concentrations in OT-1 CD8+ T cells and their culture medium” value is “did not mute this rise”. For the same compound, the “probe signals colocalized with granzyme B activity” value in experiment [4] (CMy-Tg cardiomyocytes co-cultured with OT-1 CD8+ T cells, confocal microscopy) was “decreased the probe signals”.

“GIEFDSGGC [granzyme B-sensitive nanoprobe]”: the “probe activation on incubation with chymotrypsin” value with chymotrypsin is reported as “activation comparable in intensity to Granzyme B”. The “fluorescent signal from the probe incubated with lysates” value is recorded as “increased above baseline after 48 hours” in experiment [5] (lysates of Balb/c WT CD8+ T cells stimulated with anti-CD-3, 48 hours) and “did not demonstrate a comparable increase” in experiment [5] (lysates of granzyme B-deficient CD8+ T cells). For the same compound, the “signal compared with ProSense 680” value with granzyme B activity [1] (CD8+ T cell-mediated myocardial injury model) is “substantially higher signal”. In the experiment with granzyme B activity [6], the “signals from the probe in heart tissues and sections, EAM Balb/cByJ vs WT mice” value is on record as “higher signals”.
